Measurements taken from ChEMBL document CHEMBL2401635, “Synthesis and biological properties of novel brefeldin A analogues” (J Med Chem, 2013).
Active and inactive are the calls of the source. No cut-off for these calls is given here.

Tests used:
[1] = test system: Coxsackievirus B3; test: Antiviral activity against Coxsackievirus B3 infected in human HeLa R19 cells assessed as inhibition of viral replication at 5 to 50 uM after 7 hrs by luciferase reporter gene assay; format: functional, organism-based
How it was run: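 HeLa R19 subconfluent monolayers infected 30 min at 37 °C with Renilla luciferase-expressing CVB3, MOI 0.1 CCID50; virus replaced by medium with 0.5, 5 or 50 μM compound (5 mM DMSO stock) or matching DMSO. After 7 h, lysed and Renilla luciferase read; triplicates normalized to same-DMSO-dilution controls, shown as means ± SEM on log scale.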

[2] = Cytotoxicity against human HeLa R19 cells assessed as reduction of cell viability at 0.5 to 50 uM by MTS assay; format: cell-based; conditions: hela r19, 50 µM
[3] = Cytostatic activity against human NCI60 cells by SRB assay; format: functional; conditions: for CC50: read-out: LC50 (the source's name)
How it was run: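 NCI screen: single 10 μM dose first; active compounds then run at five concentrations on the same cell panel to give GI50, TGI and LC50, reported as averages over all cell lines; mean of two 5-dose tests, or one test where noted.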

[4] = test system: Nicotiana tabacum; test: Induction of morphological changes of golgi apparatus in tobacco mesophyll protoplast expressing Man1-RFP at 90 uM after 30 mins by confocal laser scanning microscopic analysis; format: functional
How it was run: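 Nicotiana tabacum cv. Petit Havana mesophyll protoplasts transiently expressing cis-Golgi marker Man1-RFP, treated 30 min with 90 μM compound (dissolved in DMSO) in half MS medium, untreated controls; observed by CLSM with 63× water-immersion objective.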

[5] = test system: HeLa; test: Induction of golgi apparatus disassembly in human HeLa cells at 5 uM incubated for 60 mins followed by compound washout measured after 2 hrs by confocal microscopic analysis; format: functional, cell-based
How it was run: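 Reassembly: HeLa cells given 5 μM final compound for 60 min at 37 °C, drug removed, then 2 h further in drug-free medium; fixed, anti-GM130 immunolabeled (paraformaldehyde fixation, Triton permeabilization, BSA block, Alexa 546 secondary) and examined by confocal microscopy; untreated medium controls.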

[6] = test system: HeLa; test: Induction of golgi apparatus disassembly in human HeLa cells at 5 uM after 30 to 60 mins by confocal microscopic analysis; format: functional, cell-based
How it was run: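 HeLa cells in DMEM, 10% FBS, penicillin/streptomycin, 2 mM L-glutamine, exposed to 5 μM final compound at 37 °C for 30 or 60 min; fixed 4% paraformaldehyde 20 min, NH4Cl quench, 0.5% Triton X-100 permeabilization, 5% BSA block, anti-GM130 (cis Golgi) with Alexa 546 secondary; confocal imaging.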

[7] = test system: Coxsackievirus B3; test: Antiviral activity against Coxsackievirus B3 infected in human HeLa R19 cells assessed as inhibition of viral replication at 0.5 uM after 7 hrs by luciferase reporter gene assay; format: functional, organism-based
How it was run: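 HeLa R19 subconfluent monolayers infected 30 min at 37 °C with Renilla luciferase-expressing CVB3 (RLuc-CVB3), MOI 0.1 CCID50; inoculum replaced by medium with compound (0.5, 5 or 50 μM final; 5 mM DMSO stock) or matched DMSO control. After 7 h, cells lysed and Renilla luciferase read as replication measure; triplicates normalized to mean of same-DMSO-dilution controls.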

[8] = test system: Arabidopsis thaliana; test: Induction of morphological changes of golgi apparatus in Arabidopsis thaliana root cells expressing ST-YFP/VHAa1-RFP at 90 uM after 30 mins by confocal laser scanning microscopic analysis; format: functional
How it was run: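 Arabidopsis thaliana stably expressing VHAa1-RFP/N-ST-YFP grown from surface-sterilized seed on half-strength MS, 1% sucrose, 22 °C, 16 h days; roots treated 30 min with 90 μM compound (DMSO solution) in half MS medium, untreated controls; imaged by CLSM with 63× water-immersion objective.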

[9] = Toxicity in ip dosed mouse; format: organism-based; conditions: in vivo

| SMILES | inhibition [1] | Activity [2] | GI50 [3] | TGI [3] | CC50 [3] | Activity [4] | Activity [5] | Activity [6] | inhibition [7] | Activity [8] | LD50 [9] |
| --- | --- | --- | --- | --- | --- | --- | --- | --- | --- | --- | --- |
| O=C1/C=C/[C@@H](O)[C@@H]2C[C@@H](O)C[C@H]2/C=C/CCC[C@H](CCO)O1 | Active | Non-toxic | 0.178 µM | 7.69 µM | 47.6 µM | – | – | – | – | – | – |
| COCC[C@H]1CCC/C=C/[C@@H]2C[C@H](O)C[C@H]2[C@H](O)/C=C/C(=O)O1 | Active | Non-toxic | 0.0902 µM | 5.78 µM | 42.3 µM | – | – | – | – | – | – |
| O=C1/C=C/[C@@H](O)[C@@H]2C[C@@H](O)C[C@H]2/C=C/CCCCO1 | – | – | 0.631 µM | 20.9 µM | 69.2 µM | – | – | – | – | – | – |
| O=C1/C=C/[C@@H](O)[C@@H]2C[C@@H](O)C[C@H]2/C=C/CCC[C@H](CCc2ccc3cccnc3c2)O1 | – | – | 0.262 µM | 7.61 µM | 63.9 µM | Active | – | – | – | – | – |
| O=C1/C=C/[C@@H](O)[C@@H]2C[C@@H](O)C[C@H]2/C=C/CCC[C@H](C(F)(F)F)O1 | – | – | 0.321 µM | 5.49 µM | 48.2 µM | – | – | – | – | – | – |
| O=C1/C=C/[C@@H](O)[C@@H]2C[C@@H](O)C[C@H]2/C=C/CCC[C@H](CCc2ccccc2)O1 | Active | Non-toxic | 0.0299 µM | 2.04 µM | 40 µM | Active | inactive | – | – | – | – |
| C=C[C@@H]1CCC/C=C/[C@@H]2C[C@H](O)C[C@H]2[C@H](O)/C=C/C(=O)O1 | – | – | 0.631 µM | 17.8 µM | 66.3 µM | – | – | – | – | – | – |
| CC(=O)Nc1ccc(CC[C@H]2CCC/C=C/[C@@H]3C[C@H](O)C[C@H]3[C@H](O)/C=C/C(=O)O2)cc1 | Active | Non-toxic | 0.152 µM | 5.7 µM | 51.6 µM | Active | – | – | – | – | – |
| CC(=O)[C@H]1CCC/C=C/[C@@H]2C[C@H](O)C[C@H]2[C@H](O)/C=C/C(=O)O1 | Active | Non-toxic | 0.594 µM | 13.3 µM | 61.7 µM | – | – | – | – | – | – |
| O=C1/C=C/[C@@H](O)[C@@H]2C[C@@H](O)C[C@H]2/C=C/CCC[C@H](CCc2ccc(C(F)(F)F)cc2)O1 | Active | Non-toxic | 0.212 µM | 5.97 µM | 66.2 µM | Active | inactive | Active | Active | – | – |
| O=C1/C=C/[C@@H](O)[C@@H]2C[C@@H](O)C[C@H]2/C=C/CCC[C@H](CCOCc2ccccc2)O1 | Active | Non-toxic | 0.0809 µM | 5.05 µM | 35.5 µM | – | – | – | – | – | – |
| CC[C@H]1CCC/C=C/[C@@H]2C[C@H](O)C[C@H]2[C@H](O)/C=C/C(=O)O1 | – | – | 0.0446 µM | 5.82 µM | 35.8 µM | – | – | – | – | Active | – |
| C[C@H]1CCC/C=C/[C@@H]2C[C@H](O)C[C@H]2[C@H](O)/C=C/C(=O)O1 [BREFELDIN A] | Active | Non-toxic | 0.0206 µM | 3.48 µM | 52.6 µM | Active | inactive | Active | Active | Active | > 200 mg/kg |
| O=C1/C=C/[C@@H](O)[C@@H]2C[C@@H](O)C[C@H]2/C=C/CCC[C@H](CCc2cccc3ccccc23)O1 | Active | Non-toxic | 0.0739 µM | 2.28 µM | 25.1 µM | – | inactive | – | – | – | – |
| O=C1/C=C/[C@@H](O)[C@@H]2C[C@@H](O)C[C@H]2/C=C/CCC[C@H](CCc2ccc(F)cc2)O1 | Active | Non-toxic | – | – | – | – | – | – | – | – | – |
| O=C1/C=C/[C@@H](O)[C@@H]2C[C@@H](O)C[C@H]2/C=C/CCC[C@H](CO)O1 | – | – | 2.57 µM | 38 µM | 85.1 µM | – | – | – | – | – | – |
| Nc1ccc(CC[C@H]2CCC/C=C/[C@@H]3C[C@H](O)C[C@H]3[C@H](O)/C=C/C(=O)O2)cc1 | – | – | 0.0343 µM | 2.68 µM | 56.3 µM | – | – | – | – | – | – |
| C=C[C@H]1CCC/C=C/[C@@H]2C[C@H](O)C[C@H]2[C@H](O)/C=C/C(=O)O1 | Active | Non-toxic | 0.0319 µM | 4.91 µM | 39 µM | – | – | Active | – | Active | – |
